Among the data in ChEMBL document CHEMBL3576803, “Antimicrobial Phenolic Bisabolanes and Related Derivatives from Penicillium aculeatum SD-321, a Deep Sea Sediment-Derived Fungus” (J Nat Prod, 2015) are LC50 and MIC values, retold here.

A short description of data set [1]: Toxicity in brine shrimp. The format is organism-based. Particulars: artemia salina, in vivo; read-out: LD50 (the source's name).
A further data set has as its system Escherichia coli. Description: Antibacterial activity against Escherichia coli EMBLC-1 by microplate assay. It counts as functional.
In another data set the test system is Vibrio alginolyticus. Description: Antibacterial activity against Vibrio alginolyticus QDIO-5 by microplate assay. The format is functional.
Another data set has as its system Micrococcus luteus. Description: Antibacterial activity against Micrococcus luteus QDIO-3 by microplate assay. The format is functional.
In another data set the test system is Aeromonas hydrophila. Briefly: Antibacterial activity against Aeromonas hydrophila QDIO-1 by microplate assay. It counts as functional.
A further data set concerns Edwardsiella tarda. Description: Antibacterial activity against Edwardsiella tarda QDIO-2 by microplate assay. The format is functional.
For the next data set, the system named is Staphylococcus aureus. Briefly: Antibacterial activity against Staphylococcus aureus EMBLC-2 by microplate assay. The format is functional.
The test system of a further data set is Vibrio parahaemolyticus. Briefly: Antibacterial activity against Vibrio parahaemolyticus QDIO-8 by microplate assay. It counts as functional.
Another data set concerns Pseudomonas aeruginosa. Description: Antibacterial activity against Pseudomonas aeruginosa QDIO-4 by microplate assay. It counts as functional.
A further data set relates to Vibrio harveyi. Description: Antibacterial activity against Vibrio harveyi QDIO-7 by microplate assay. It counts as functional.
The test system of a further data set is Alternaria brassicae. Briefly: Antifungal activity against Alternaria brassicae QDAU-1 by microplate assay. It counts as functional. The gist of the method:
(§1)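 Phytopathogenic fungal strains came from a research group at Qingdao Agricultural University and are kept at the Key Laboratory of Experimental Marine Biology, Institute of Oceanology, CAS. Tested by microplate assay with amphotericin B as the positive control.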

Another data set concerns Gaeumannomyces graminis. Description: Antifungal activity against Gaeumannomyces graminis QDAU-3 by microplate assay. It counts as functional. The gist of the method:
as §1

For the next data set, the system named is Vibrio anguillarum. Briefly: Antibacterial activity against Vibrio anguillarum QDIO-6 by microplate assay. The format is functional.
In data set [2] the test system is Colletotrichum gloeosporioides. Briefly: Antifungal activity against Colletotrichum gloeosporioides QDAU-2 by microplate assay. It counts as functional. The gist of the method: as §1

In brackets after ≈: the same amount, converted by molar mass.

On to `C/C(=C\CCC(C)C)c1ccc(Cc2c(C)cc(Oc3cc(C)cc(O)c3)cc2O)cc1O`, for which, in data set [1], the LC50 is more than 10 µg/mL. Besides, the minimal inhibitory concentration (MIC) was 32 µg/mL (≈ 71.7 µM) in the data set on Escherichia coli; 8 µg/mL (≈ 17.9 µM) against Vibrio alginolyticus; 8 µg/mL (≈ 17.9 µM) against Micrococcus luteus; more than 32 µg/mL against Aeromonas hydrophila; more than 32 µg/mL in the data set with Edwardsiella tarda; more than 32 µg/mL in the data set on Staphylococcus aureus. Moreover, the MIC in the data set on Vibrio parahaemolyticus was 32 µg/mL (≈ 71.7 µM); against Pseudomonas aeruginosa it was 4 µg/mL (≈ 8.96 µM); with Vibrio harveyi, more than 32 µg/mL; against Alternaria brassicae, 32 µg/mL (≈ 71.7 µM); against Gaeumannomyces graminis, 32 µg/mL (≈ 71.7 µM); with Vibrio anguillarum, 32 µg/mL (≈ 71.7 µM). In data set [2], this compound gave an MIC of 32 µg/mL (≈ 71.7 µM).
Turning to `Cc1ccc([C@@]2(C)CCC(=O)O2)c(O)c1`, in data set [1], the LC50 was more than 10 µg/mL. Also, the MIC against Escherichia coli was 32 µg/mL (≈ 155 µM); in the data set on Vibrio alginolyticus, more than 32 µg/mL; against Micrococcus luteus it was more than 32 µg/mL; with Aeromonas hydrophila it was more than 32 µg/mL; against Edwardsiella tarda it was more than 32 µg/mL; against Staphylococcus aureus, 32 µg/mL (≈ 155 µM). Moreover, the minimal inhibitory concentration (MIC) was more than 32 µg/mL against Vibrio parahaemolyticus; more than 32 µg/mL against Pseudomonas aeruginosa; 4 µg/mL (≈ 19.4 µM) in the data set with Vibrio harveyi; more than 32 µg/mL against Alternaria brassicae; 32 µg/mL (≈ 155 µM) in the data set on Gaeumannomyces graminis; more than 32 µg/mL with Vibrio anguillarum. The lowest concentration to inhibit growth in data set [2] (MIC) was 32 µg/mL (≈ 155 µM).
Regarding `C=C(C)CCC[C@](C)(O)c1ccc(C(=O)O)cc1O` [11-DEHYDROSYDONIC ACID], in [1], the LC50 was more than 10 µg/mL. Besides, the MIC is more than 32 µg/mL against Escherichia coli; more than 32 µg/mL against Vibrio alginolyticus; 32 µg/mL (≈ 121 µM) against Micrococcus luteus; more than 32 µg/mL with Aeromonas hydrophila; more than 32 µg/mL in the data set with Edwardsiella tarda; 32 µg/mL (≈ 121 µM) in the data set with Staphylococcus aureus. Moreover, the MIC in the data set on Vibrio parahaemolyticus is 32 µg/mL (≈ 121 µM); with Pseudomonas aeruginosa, more than 32 µg/mL; with Vibrio harveyi, 4 µg/mL (≈ 15.1 µM); with Alternaria brassicae, more than 32 µg/mL; against Gaeumannomyces graminis, more than 32 µg/mL; in the data set with Vibrio anguillarum, more than 32 µg/mL. In [2], this compound displayed an MIC of 32 µg/mL (≈ 121 µM).
In the case of `C=C(CCCC(C)C)c1ccc(C(=O)O)cc1O`, the LC50 in data set [1] is more than 10 µg/mL. The MIC against Escherichia coli was more than 32 µg/mL; against Vibrio alginolyticus, more than 32 µg/mL; in the data set on Micrococcus luteus it was more than 32 µg/mL; with Aeromonas hydrophila, more than 32 µg/mL; against Edwardsiella tarda it was more than 32 µg/mL; against Staphylococcus aureus, 32 µg/mL (≈ 129 µM). For the same compound, the MIC in the data set with Vibrio parahaemolyticus is 32 µg/mL (≈ 129 µM); in the data set with Pseudomonas aeruginosa, more than 32 µg/mL; against Vibrio harveyi, 4 µg/mL (≈ 16.1 µM); with Alternaria brassicae, more than 32 µg/mL; with Gaeumannomyces graminis, 0.5 µg/mL (≈ 2.01 µM); in the data set with Vibrio anguillarum, more than 32 µg/mL. The MIC in data set [2] is more than 32 µg/mL.
`CC(C)(O)CCC[C@](C)(O)c1ccc(C(=O)O)cc1O`: the LC50 in [1] is more than 10 µg/mL. The MIC with Escherichia coli was 32 µg/mL (≈ 113 µM); in the data set with Vibrio alginolyticus, more than 32 µg/mL; with Micrococcus luteus it was more than 32 µg/mL; against Aeromonas hydrophila, 32 µg/mL (≈ 113 µM); against Edwardsiella tarda it was more than 32 µg/mL; against Staphylococcus aureus, more than 32 µg/mL. The MIC is 32 µg/mL (≈ 113 µM) in the data set with Vibrio parahaemolyticus; more than 32 µg/mL against Pseudomonas aeruginosa; more than 32 µg/mL in the data set on Vibrio harveyi; more than 32 µg/mL against Alternaria brassicae; more than 32 µg/mL in the data set with Gaeumannomyces graminis; 32 µg/mL (≈ 113 µM) against Vibrio anguillarum. For the same compound, the MIC in data set [2] is more than 32 µg/mL.
As to `Cc1cc(O)cc(Oc2cc(C)cc(OCc3ccc([C@@](C)(O)CCCC(C)C)c(O)c3)c2)c1`, the LC50 in [1] is more than 10 µg/mL. In addition, the MIC against Escherichia coli was more than 32 µg/mL; against Vibrio alginolyticus, 2 µg/mL (≈ 4.3 µM); against Micrococcus luteus, 1 µg/mL (≈ 2.15 µM); in the data set with Aeromonas hydrophila, more than 32 µg/mL; against Edwardsiella tarda it was more than 32 µg/mL; against Staphylococcus aureus, more than 32 µg/mL. Further, the MIC against Vibrio parahaemolyticus was more than 32 µg/mL; in the data set on Pseudomonas aeruginosa, 32 µg/mL (≈ 68.9 µM); against Vibrio harveyi it was more than 32 µg/mL; in the data set on Alternaria brassicae, 0.5 µg/mL (≈ 1.08 µM); against Gaeumannomyces graminis it was 32 µg/mL (≈ 68.9 µM); with Vibrio anguillarum, more than 32 µg/mL. The MIC in data set [2] is more than 32 µg/mL.
For `CC(C)C(O)CC[C@](C)(O)c1ccc(C(=O)O)cc1O` (some centres undefined), in data set [1], the LC50 is more than 10 µg/mL. Also, the MIC is more than 32 µg/mL against Escherichia coli; more than 32 µg/mL in the data set on Vibrio alginolyticus; more than 32 µg/mL against Micrococcus luteus; 32 µg/mL (≈ 113 µM) in the data set with Aeromonas hydrophila; more than 32 µg/mL with Edwardsiella tarda; 32 µg/mL (≈ 113 µM) against Staphylococcus aureus. The MIC against Vibrio parahaemolyticus was 32 µg/mL (≈ 113 µM); against Pseudomonas aeruginosa, more than 32 µg/mL; with Vibrio harveyi, 8 µg/mL (≈ 28.3 µM); in the data set on Alternaria brassicae it was more than 32 µg/mL; against Gaeumannomyces graminis, more than 32 µg/mL; against Vibrio anguillarum, more than 32 µg/mL. In data set [2], this compound had an MIC of more than 32 µg/mL.
For `O=C(N[C@H](CO)[C@H](O)c1ccc([N+](=O)[O-])cc1)C(Cl)Cl` [CHLORAMPHENICOL], the MIC came out at 4 µg/mL (≈ 12.4 µM) against Escherichia coli; 0.5 µg/mL (≈ 1.55 µM) with Vibrio alginolyticus; 8 µg/mL (≈ 24.8 µM) against Micrococcus luteus; 4 µg/mL (≈ 12.4 µM) against Aeromonas hydrophila; 8 µg/mL (≈ 24.8 µM) in the data set on Edwardsiella tarda; 0.5 µg/mL (≈ 1.55 µM) in the data set on Staphylococcus aureus. Further, the MIC against Vibrio parahaemolyticus was found to be 0.5 µg/mL (≈ 1.55 µM); against Pseudomonas aeruginosa it was 8 µg/mL (≈ 24.8 µM); against Vibrio harveyi, 4 µg/mL (≈ 12.4 µM); against Vibrio anguillarum it was 0.5 µg/mL (≈ 1.55 µM).
For `CC(C)CCC[C@](C)(O)c1ccc(COC(=O)c2ccc([C@@](C)(O)CCCC(C)C)c(O)c2)cc1O`, the LC50 in data set [1] is more than 10 µg/mL. Further, the MIC in the data set with Escherichia coli is more than 32 µg/mL; with Vibrio alginolyticus, more than 32 µg/mL; with Micrococcus luteus, more than 32 µg/mL; with Aeromonas hydrophila, more than 32 µg/mL; in the data set with Edwardsiella tarda, 8 µg/mL (≈ 16 µM); with Staphylococcus aureus, more than 32 µg/mL. In addition, the MIC is 32 µg/mL (≈ 63.9 µM) against Vibrio parahaemolyticus; more than 32 µg/mL against Pseudomonas aeruginosa; more than 32 µg/mL with Vibrio harveyi; 32 µg/mL (≈ 63.9 µM) with Alternaria brassicae; more than 32 µg/mL with Gaeumannomyces graminis; more than 32 µg/mL with Vibrio anguillarum. Besides, in [2], the MIC is more than 32 µg/mL.
On to `CC(C)CCC[C@](C)(O)c1ccc(C(=O)O)cc1O`, for which, in [1], the LC50 was more than 10 µg/mL. The MIC is more than 32 µg/mL in the data set with Escherichia coli; more than 32 µg/mL against Vibrio alginolyticus; more than 32 µg/mL against Micrococcus luteus; more than 32 µg/mL in the data set on Aeromonas hydrophila; 32 µg/mL (≈ 120 µM) against Edwardsiella tarda; 32 µg/mL (≈ 120 µM) against Staphylococcus aureus. Besides, the MIC was 4 µg/mL (≈ 15 µM) with Vibrio parahaemolyticus; more than 32 µg/mL with Pseudomonas aeruginosa; 4 µg/mL (≈ 15 µM) in the data set on Vibrio harveyi; more than 32 µg/mL against Alternaria brassicae; 0.5 µg/mL (≈ 1.88 µM) against Gaeumannomyces graminis; 32 µg/mL (≈ 120 µM) with Vibrio anguillarum. Moreover, 32 µg/mL (≈ 120 µM) was the least that counted as inhibitory in [2] (MIC).
Take `C[C@@H]1[C@H](O)[C@@H](C)/C=C/C=C/C=C/C=C/C=C/C=C/C=C/[C@H](O[C@@H]2O[C@H](C)[C@@H](O)[C@H](N)[C@@H]2O)C[C@@H]2O[C@](O)(C[C@@H](O)C[C@@H](O)[C@H](O)CC[C@@H](O)C[C@@H](O)CC(=O)O[C@H]1C)C[C@H](O)[C@H]2C(=O)O` [AMPHOTERICIN B]: the MIC came to 32 µg/mL (≈ 34.6 µM) in the data set with Alternaria brassicae, 64 µg/mL (≈ 69.3 µM) in the data set with Gaeumannomyces graminis and 32 µg/mL (≈ 34.6 µM) in data set [2].

The term MIC denotes the lowest concentration found to suppress growth.
